Laboratory results taken from ChEMBL document CHEMBL3526118, “Combination of GSH trapping and time-dependent inhibition assays as a predictive method of drugs generating highly reactive metabolites” (Drug Metab Dispos, 2011).

Key:
CYP2C8 [1] = target: T1, CYP2C8 (Homo sapiens, UniProt P10632); test: in vitro
T1 sequence (P10632 whole entry): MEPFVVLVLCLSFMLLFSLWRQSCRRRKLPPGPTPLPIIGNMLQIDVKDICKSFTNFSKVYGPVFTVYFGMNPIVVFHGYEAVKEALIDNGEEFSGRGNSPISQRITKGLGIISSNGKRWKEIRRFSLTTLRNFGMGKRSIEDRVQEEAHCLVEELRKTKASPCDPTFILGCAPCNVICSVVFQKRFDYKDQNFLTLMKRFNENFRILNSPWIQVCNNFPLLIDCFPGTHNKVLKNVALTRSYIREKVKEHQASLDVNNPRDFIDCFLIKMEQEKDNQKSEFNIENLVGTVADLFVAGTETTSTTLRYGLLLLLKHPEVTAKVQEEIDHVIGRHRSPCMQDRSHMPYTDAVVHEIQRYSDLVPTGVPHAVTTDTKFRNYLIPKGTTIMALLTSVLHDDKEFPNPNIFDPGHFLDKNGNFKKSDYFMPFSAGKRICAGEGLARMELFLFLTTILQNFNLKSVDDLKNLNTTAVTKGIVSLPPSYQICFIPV

Liver microsome [2] = test: Metabolic activation in human liver microsomes assessed as [3H]GSH adduct formation rate measured per mg of protein at 100 uM by [3H]GSH trapping assay
CYP2B6 [3] = target: T2, CYP2B6 (Homo sapiens, UniProt P20813); test: in vitro
T2 sequence (P20813 whole entry): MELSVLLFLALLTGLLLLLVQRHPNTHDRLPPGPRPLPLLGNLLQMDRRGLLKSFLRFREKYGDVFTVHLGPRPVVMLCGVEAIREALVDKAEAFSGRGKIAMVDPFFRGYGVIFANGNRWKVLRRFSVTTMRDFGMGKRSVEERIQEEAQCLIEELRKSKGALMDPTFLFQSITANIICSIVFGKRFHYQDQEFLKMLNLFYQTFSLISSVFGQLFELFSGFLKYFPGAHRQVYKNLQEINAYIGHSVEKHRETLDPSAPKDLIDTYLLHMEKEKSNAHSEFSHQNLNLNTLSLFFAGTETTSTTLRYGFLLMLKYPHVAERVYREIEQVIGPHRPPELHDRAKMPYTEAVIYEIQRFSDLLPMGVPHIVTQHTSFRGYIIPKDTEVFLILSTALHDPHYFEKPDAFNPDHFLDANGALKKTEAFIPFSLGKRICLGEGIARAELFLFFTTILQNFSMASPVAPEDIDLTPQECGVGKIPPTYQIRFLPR

[4] = Intrinsic clearance for reactive metabolites formation assessed as summation of [3H]GSH adduct formation rate-based reactive metabolites formation and cytochrome P450 (unknown origin) inactivation rate-based reactive metabolites formation; settings: human
[5] = Intrinsic clearance for reactive metabolites formation per mg of protein based on cytochrome P450 (unknown origin) inactivation rate by TDI assay; settings: human
CYP3A4 [6] = target: T3, CYP3A4 (Homo sapiens, UniProt P08684); test: in vitro
T3 sequence (P08684 whole entry): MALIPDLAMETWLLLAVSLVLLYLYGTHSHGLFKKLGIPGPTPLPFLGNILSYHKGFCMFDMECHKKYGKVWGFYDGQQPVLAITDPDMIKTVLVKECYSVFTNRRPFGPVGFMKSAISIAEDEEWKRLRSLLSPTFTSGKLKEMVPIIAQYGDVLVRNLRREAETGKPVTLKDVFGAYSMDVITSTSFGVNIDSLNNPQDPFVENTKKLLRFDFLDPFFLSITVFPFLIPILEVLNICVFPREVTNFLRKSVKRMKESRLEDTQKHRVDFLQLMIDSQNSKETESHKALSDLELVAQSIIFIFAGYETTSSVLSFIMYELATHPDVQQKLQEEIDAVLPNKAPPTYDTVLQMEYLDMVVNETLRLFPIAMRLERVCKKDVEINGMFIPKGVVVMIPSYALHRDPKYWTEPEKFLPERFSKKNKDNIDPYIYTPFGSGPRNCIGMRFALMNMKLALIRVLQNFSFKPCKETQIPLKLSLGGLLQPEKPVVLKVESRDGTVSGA

CYP1A2 = target: T4, CYP1A2 (Homo sapiens, UniProt P05177); test: in vitro
T4 sequence (P05177 whole entry): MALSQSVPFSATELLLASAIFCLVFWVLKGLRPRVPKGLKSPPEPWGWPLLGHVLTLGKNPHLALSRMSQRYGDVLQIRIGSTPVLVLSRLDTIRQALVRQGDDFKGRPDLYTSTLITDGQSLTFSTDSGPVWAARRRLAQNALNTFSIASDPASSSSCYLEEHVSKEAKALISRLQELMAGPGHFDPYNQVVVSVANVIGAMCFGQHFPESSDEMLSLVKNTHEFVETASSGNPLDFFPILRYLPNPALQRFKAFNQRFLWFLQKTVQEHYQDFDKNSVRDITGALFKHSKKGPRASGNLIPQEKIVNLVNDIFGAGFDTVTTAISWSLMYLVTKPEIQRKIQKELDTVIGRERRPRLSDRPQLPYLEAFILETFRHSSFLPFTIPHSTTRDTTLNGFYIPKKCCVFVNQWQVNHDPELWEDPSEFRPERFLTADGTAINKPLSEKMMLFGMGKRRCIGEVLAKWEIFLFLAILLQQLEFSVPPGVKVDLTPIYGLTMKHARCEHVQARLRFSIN

CYP2C9 [7] = target: T5, CYP2C9 (Homo sapiens, UniProt P11712); test: Time dependent inhibition of CYP2C9 (unknown origin) at 10 uM by LC/MS system; format: ADME
T5 sequence (P11712 whole entry): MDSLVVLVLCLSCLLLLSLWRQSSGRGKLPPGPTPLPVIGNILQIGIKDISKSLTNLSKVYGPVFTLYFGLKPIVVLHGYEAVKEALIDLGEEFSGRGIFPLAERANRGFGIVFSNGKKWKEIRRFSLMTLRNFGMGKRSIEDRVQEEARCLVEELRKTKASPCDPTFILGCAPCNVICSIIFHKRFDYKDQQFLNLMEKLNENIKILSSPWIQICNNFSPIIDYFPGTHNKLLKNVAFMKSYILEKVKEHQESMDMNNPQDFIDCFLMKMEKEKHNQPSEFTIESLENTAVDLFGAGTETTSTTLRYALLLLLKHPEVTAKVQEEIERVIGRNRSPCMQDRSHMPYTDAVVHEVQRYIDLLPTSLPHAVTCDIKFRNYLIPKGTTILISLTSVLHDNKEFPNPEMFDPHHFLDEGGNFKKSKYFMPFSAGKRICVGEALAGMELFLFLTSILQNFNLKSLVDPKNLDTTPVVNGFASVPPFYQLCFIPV
Outline: (§1)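 Human liver microsomes at 1.0 mg/mL were preincubated 0 or 30 min with compound and NADPH-generating system in 0.1 M sodium phosphate, then diluted ten-fold into incubation containing 200 μM tolbutamide (final) for 10 min to probe CYP2C9. Percent of matched no-inhibitor control was determined at each time. Inactivation = 100 × [1 − ratio of 30-min to 0-min values]; 10% threshold.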

CYP2C19 [8] = target: T6, CYP2C19 (Homo sapiens, UniProt P33261); test: in vitro; settings: microsomes
T6 sequence (P33261 whole entry): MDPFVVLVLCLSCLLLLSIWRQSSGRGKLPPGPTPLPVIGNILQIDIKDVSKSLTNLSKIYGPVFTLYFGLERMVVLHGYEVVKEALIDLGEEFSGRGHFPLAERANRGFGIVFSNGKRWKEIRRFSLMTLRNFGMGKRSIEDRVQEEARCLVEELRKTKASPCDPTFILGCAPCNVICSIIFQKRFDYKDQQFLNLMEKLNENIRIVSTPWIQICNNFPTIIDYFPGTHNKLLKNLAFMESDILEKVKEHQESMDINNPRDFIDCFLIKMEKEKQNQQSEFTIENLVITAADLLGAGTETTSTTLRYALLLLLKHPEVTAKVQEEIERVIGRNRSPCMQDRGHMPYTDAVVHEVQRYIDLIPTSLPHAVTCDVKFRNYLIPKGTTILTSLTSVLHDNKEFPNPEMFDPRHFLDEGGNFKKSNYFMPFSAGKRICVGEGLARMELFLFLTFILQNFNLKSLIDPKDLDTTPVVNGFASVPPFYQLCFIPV

Liver microsome [9] = settings: human, microsomes, 100 µM
CYP2D6 [10] = target: T7, CYP2D6 (Homo sapiens, UniProt P10635); test: in vitro
T7 sequence (P10635 whole entry): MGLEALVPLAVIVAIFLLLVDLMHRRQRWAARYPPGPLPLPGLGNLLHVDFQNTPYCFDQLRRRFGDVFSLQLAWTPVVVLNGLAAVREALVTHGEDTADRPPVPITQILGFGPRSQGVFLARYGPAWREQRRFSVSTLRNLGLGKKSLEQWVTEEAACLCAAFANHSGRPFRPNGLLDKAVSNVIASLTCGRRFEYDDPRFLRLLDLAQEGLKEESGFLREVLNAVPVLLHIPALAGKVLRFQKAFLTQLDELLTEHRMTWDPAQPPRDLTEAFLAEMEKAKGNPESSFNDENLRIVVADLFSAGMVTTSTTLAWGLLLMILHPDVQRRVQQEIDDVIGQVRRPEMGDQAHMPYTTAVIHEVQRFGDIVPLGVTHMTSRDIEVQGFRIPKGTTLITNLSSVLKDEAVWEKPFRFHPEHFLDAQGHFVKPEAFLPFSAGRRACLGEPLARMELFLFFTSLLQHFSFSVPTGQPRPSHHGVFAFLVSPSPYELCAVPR

Liver microsome [11] = test: Covalent binding in human liver microsomes measured per mg of protein using radiolabelled compound at 10 uM after 1 hr incubation by liquid scintillation counting
CYP2C19 [12] = target: T6, CYP2C19; test: in vitro; settings: human liver microsomes
CYP2C9 [13] = target: T5, CYP2C9; test: Time dependent inhibition of CYP2C9 (unknown origin) at 30 uM by LC/MS system; format: ADME
Outline: as §1

CYP2C8 [14] = target: T1, CYP2C8; test: Time dependent inhibition of CYP2C8 (unknown origin) at 10 uM by LC/MS system; format: ADME
Outline: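 CYP2C8 in human liver microsomes (1.0 mg/mL in preincubation), 0.1 M sodium phosphate, NADPH-generating system. Preincubation 0 or 30 min, then ten-fold dilution into incubation with 10 μM paclitaxel (final) for 10 min.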

CYP3A4 [15] = target: T3, CYP3A4; test: Time dependent inhibition of CYP3A4 (unknown origin) at 50 uM by LC/MS system; format: ADME
Outline: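 CYP3A4: human liver microsomes at 0.5 mg/mL in preincubation, 0.1 M sodium phosphate, NADPH-generating system, 0 or 30 min. Ten-fold dilution into incubation with 2.5 μM midazolam (final), 10 min. Each value is relative to the matched control without inhibitor. % enzyme inactivation = 100 × [1 − %control(30 min)/%control(0 min)]; 10% threshold.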

CYP2B6 [16] = target: T2, CYP2B6; test: Time dependent inhibition of CYP2B6 (unknown origin) at 30 uM by LC/MS system; format: ADME
Outline: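 CYP2B6 in human liver microsomes (1.0 mg/mL in preincubation), 0.1 M sodium phosphate, NADPH-generating system. Preincubation 0 or 30 min, then ten-fold dilution into incubation solution containing 50 μM bupropion (final) for 10 min. Activity is expressed as percent of the matched no-inhibitor control. % inactivation = 100 × [1 − control(30 min)/control(0 min)]; threshold 10%.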

CYP2C9 [17] = target: T5, CYP2C9; test: in vitro
CYP2C19 [18] = target: T6, CYP2C19; test: Time dependent inhibition of CYP2C19 in human liver microsomes at 30 uM by LC/MS system; format: ADME
Outline: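 Human liver microsomes at 2.0 mg/mL in preincubation, 0.1 M sodium phosphate, NADPH-generating system; 0- or 30-min preincubation with inhibitor, then tenfold dilution into incubation containing 50 μM (S)-mephenytoin for 10 min; LC separation. Percent inactivation = 100×[1 − %control(30 min)/%control(0 min)] versus inhibitor-free controls; >10% counted positive. Concentration reduced from 100 μM for strong reversible inhibitors.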

CYP2D6 [19] = target: T7, CYP2D6; test: Time dependent inhibition of CYP2D6 (unknown origin) at 10 uM by LC/MS system; format: ADME
Outline: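 CYP2D6 activity was measured with 30 μM dextromethorphan (final) after 0 or 30 min preincubation of compound with human liver microsomes (1.0 mg/mL) and NADPH-generating system in 0.1 M sodium phosphate. A ten-fold dilution was followed by a 10-min incubation. % inactivation = 100 × [1 − %control(30 min)/%control(0 min)]; threshold 10%.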

CYP2B6 [20] = target: T2, CYP2B6; test: in vitro; remark: listed apart in the source

O=C(O)COc1ccc(C(=O)c2cccs2)c(Cl)c1Cl
inhibition at 100 µM (CYP2C8 [1]): < 10% | Drug metabolism (Liver microsome [2]): 4.2 pmol/min | inhibition at 100 µM (CYP2B6 [3]): < 10% | clearance [4]: 0.111 µL/min/mg | clearance [5]: 0.069 µL/min/mg | inhibition at 100 µM (CYP3A4 [6]): < 10% | inhibition at 100 µM (CYP1A2): < 10% | inhibition at 10 µM (CYP2C9 [7]): 28% | inhibition at 100 µM (CYP2C19 [8]): 35% | CLH (Liver microsome [9]): 0.042 µL/min/mg | inhibition at 100 µM (CYP2D6 [10]): < 10% | PB (Liver microsome [11]): 436.7 pmol

C#C[C@]1(O)CC[C@H]2[C@@H]3CCc4cc(O)ccc4[C@H]3CC[C@@]21C [ETHINYL ESTRADIOL]
Drug metabolism (Liver microsome [2]): 34 pmol/min | clearance [4]: 0.427 µL/min/mg | inhibition at 10 µM (CYP2C19 [12]): < 10% | inhibition at 30 µM (CYP2C9 [13]): 27% | clearance [5]: 0.087 µL/min/mg | inhibition at 10 µM (CYP2C8 [14]): < 10% | inhibition at 100 µM (CYP1A2): 18% | CLH (Liver microsome [9]): 0.34 µL/min/mg | inhibition at 100 µM (CYP2D6 [10]): < 10% | inhibition at 50 µM (CYP3A4 [15]): 65% | inhibition at 30 µM (CYP2B6 [16]): < 10% | PB (Liver microsome [11]): 937.5 pmol

CNCCC(Oc1ccc(C(F)(F)F)cc1)c1ccccc1 (stereo unspecified) [FLUOXETINE]
inhibition at 100 µM (CYP2C8 [1]): < 10% | Drug metabolism (Liver microsome [2]): metabolite_not_detected | inhibition at 100 µM (CYP2B6 [3]): < 10% | inhibition at 100 µM (CYP2C9 [17]): < 10% | clearance [4]: 0.008 µL/min/mg | inhibition at 30 µM (CYP2C19 [18]): 36% | clearance [5]: 0.008 µL/min/mg | inhibition at 100 µM (CYP3A4 [6]): < 10% | inhibition at 100 µM (CYP1A2): 12% | inhibition at 10 µM (CYP2D6 [19]): < 10% | PB (Liver microsome [11]): 15 pmol

Clc1ccccc1CN1CCc2sccc2C1 [TICLOPIDINE]
inhibition at 100 µM (CYP2C8 [1]): < 10% | inhibition at 100 µM (CYP2C9 [17]): < 10% | inhibition at 0.1 µM (CYP2B6 [20]): 35% | inhibition at 100 µM (CYP3A4 [6]): 26% | inhibition at 100 µM (CYP1A2): 36% | inhibition at 10 µM (CYP2D6 [19]): < 10%
